In ChEMBL document CHEMBL1671683, “Activity of linezolid in an in vitro pharmacokinetic-pharmacodynamic model using different dosages and Staphylococcus aureus and Enterococcus faecalis strains with and without a hypermutator phenotype” (Antimicrob Agents Chemother, 2010):

Tests used:
[1] = Mean residence time in two-compartment pharmacokinetic/pharmacodynamic model at 800 mg, bid administered as 0.5 hr infusion over 24 hrs; type: ADME, organism-based; details: in vivo, iv
[2] = tested on: Enterococcus faecalis; assay: ABBC (0 to 24 hrs) in Enterococcus faecalis Ef1497 in two-compartment pharmacokinetic/pharmacodynamic model at 800 mg, bid administered as 0.5 hr infusion for 2 days; type: functional
Outline: (§1)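 Hollow-fibre two-compartment model in cation-adjusted, protein-free MH broth at 37°C. Human total-plasma linezolid profile simulated as 0.5-h infusion every 12 h for 48 h. Concentrated 18-h culture injected into the peripheral compartment 3 h before first sample, giving about 10^8 (E. faecalis) or 10^9 (S. aureus) CFU/ml. Viable counts by dilution plating over 0–24 h. Area indices calculated versus growth control curve. Duplicate runs.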

[3] = tested on: Enterococcus faecalis; assay: AUBC (0 to 24 hrs) in Enterococcus faecalis Ef1497 MutM3 in two-compartment pharmacokinetic/pharmacodynamic model at 600 mg, bid administered as 0.5 hr infusion for 2 days; type: functional; outline: as §1
[4] = tested on: Enterococcus faecalis; assay: Bactericidal activity against 13 hrs peripheral compartment culture samples of Enterococcus faecalis ATCC 29212 in two-compartment pharmacokinetic/pharmacodynamic model assessed as effect on bacterial count at 200 mg, bid administered as 0.5 hr infusion; type: functional
Outline: (§2)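 An 18-h culture concentrated 50-fold was injected into the peripheral compartment 3 h pre-sampling (~10^8 CFU/ml E. faecalis, 10^9 S. aureus). Counts came from dilution plating (detection limit 2–3 log10 CFU/ml), expressed as Δlog CFU/ml from treatment start. Run in duplicate.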

[5] = tested on: Enterococcus faecalis; assay: T>MIC in Enterococcus faecalis Ef1497 MutM3 in two-compartment pharmacokinetic/pharmacodynamic model at 600 mg, bid administered as 0.5 hr infusion for 2 days; type: functional
[6] = tested on: Enterococcus faecalis; assay: Bactericidal activity against 1 hr peripheral compartment culture samples of Enterococcus faecalis Ef1497 in two-compartment pharmacokinetic/pharmacodynamic model assessed as effect on bacterial count at 800 mg, bid administered as 0.5 hr infusion; type: functional
Outline: (§3)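 Two-compartment hollow-fibre model in cation-adjusted, protein-free MH broth, 37°C. Linezolid given as simulated 0.5-h infusion twice daily. Inoculum grown 18 h, concentrated 50-fold and placed in the peripheral compartment 3 h before t0. Peripheral samples at set times counted by dilution plating. First 10-fold dilution not plated, limiting detection to 2–3 log10 CFU/ml. Δlog CFU/ml taken from t0 count. Duplicates.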

[7] = Residual concentration at the end of the administration interval in two-compartment pharmacokinetic/pharmacodynamic model at 200 mg, bid administered as 0.5 hr infusion over 24 hrs; type: ADME; details: in vivo, iv
[8] = tested on: Staphylococcus aureus subsp. aureus RN4220; assay: ABBC (0 to 24 hrs) in Staphylococcus aureus RN4220 MutS2 in two-compartment pharmacokinetic/pharmacodynamic model at 600 mg, bid administered as 0.5 hr infusion for 2 days; outline: as §1
[9] = in vivo; details: iv, 800 mg
[10] = tested on: Enterococcus faecalis; assay: Bactericidal activity against 2 hrs peripheral compartment culture samples of Enterococcus faecalis ATCC 29212 in two-compartment pharmacokinetic/pharmacodynamic model assessed as effect on bacterial count at 200 mg, bid administered as 0.5 hr infusion; type: functional; outline: as §2
[11] = in vitro; details: two-compartment pharmacokinetic/pharmacodynamic model, iv, 600 mg
[12] = tested on: Enterococcus faecalis; assay: Bactericidal activity against 12 hrs peripheral compartment culture samples of Enterococcus faecalis Ef1497 in two-compartment pharmacokinetic/pharmacodynamic model assessed as effect on bacterial count at 600 mg, bid administered as 0.5 hr infusion; type: functional; outline: as §3
[13] = tested on: Enterococcus faecalis; assay: Bactericidal activity against 24 hrs peripheral compartment culture samples of Enterococcus faecalis ATCC 29212 in two-compartment pharmacokinetic/pharmacodynamic model assessed as effect on bacterial count at 600 mg, bid administered as 0.5 hr infusion; type: functional; outline: as §2
[14] = Apparent volume of distribution in two-compartment pharmacokinetic/pharmacodynamic model at 200 mg, bid administered as 0.5 hrs infusion; type: ADME, organism-based; details: iv
[15] = Total clearance in two-compartment pharmacokinetic/pharmacodynamic model at 800 mg, bid administered as 0.5 hrs infusion; type: ADME, organism-based; details: iv
[16] = tested on: Staphylococcus aureus; assay: Bactericidal activity against 12 hrs peripheral compartment culture samples of Staphylococcus aureus RN4220 in two-compartment pharmacokinetic/pharmacodynamic model assessed as effect on bacterial count at 600 mg, bid administered as 0.5 hr infusion; type: functional; outline: as §2
[17] = Tmax in two-compartment pharmacokinetic/pharmacodynamic model at 800 mg, bid administered as 0.5 hrs infusion; type: ADME, organism-based; details: iv
Outline: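 Two-compartment in vitro hollow-fibre model in cation-adjusted, protein-free Mueller-Hinton broth at 37°C. Human total-plasma linezolid profile simulated as 0.5-h infusion every 12 h for 48 h, computer-controlled syringe pump into central compartment. […] Peripheral samples assayed by validated HPLC-UV (quantification limit 0.39 μg/ml). Tmax read directly from concentration-time profiles. Run in duplicate.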

[18] = tested on: Enterococcus faecalis; assay: T>MIC in Enterococcus faecalis ATCC 29212 in two-compartment pharmacokinetic/pharmacodynamic model at 600 mg, bid administered as 0.5 hr infusion for 2 days; type: functional
[19] = Cmax in two-compartment pharmacokinetic/pharmacodynamic model at 200 mg, bid administered as 0.5 hrs infusion; type: ADME, organism-based; design: dose 200 mg; details: iv
[20] = tested on: Enterococcus faecalis; assay: ABBC (0 to 24 hrs) in Enterococcus faecalis ATCC 29212 in two-compartment pharmacokinetic/pharmacodynamic model at 600 mg, bid administered as 0.5 hr infusion for 2 days; type: functional; outline: as §1
[21] = Volume of distribution at steady state in two-compartment pharmacokinetic/pharmacodynamic model bid administered as 0.5 hr infusion over 24 hrs; details: in vivo, iv; read-out: Vdss
[22] = tested on: Enterococcus faecalis; assay: Bactericidal activity against 12.5 hrs peripheral compartment culture samples of Enterococcus faecalis ATCC 29212 in two-compartment pharmacokinetic/pharmacodynamic model assessed as effect on bacterial count at 200 mg, bid administered as 0.5 hr infusion; type: functional; outline: as §2
[23] = tested on: Staphylococcus aureus; assay: Bactericidal activity against 0.5 hrs peripheral compartment culture samples of Staphylococcus aureus RN4220 in two-compartment pharmacokinetic/pharmacodynamic model assessed as effect on bacterial count at 600 mg, bid administered as 0.5 hr infusion; type: functional; outline: as §3
[24] = tested on: Enterococcus faecalis; assay: Bactericidal activity against 13 hrs peripheral compartment culture samples of Enterococcus faecalis Ef1497 MutM3 in two-compartment pharmacokinetic/pharmacodynamic model assessed as effect on bacterial count at 600 mg, bid administered as 0.5 hr infusion; type: functional; outline: as §2
[25] = Cmax in two-compartment pharmacokinetic/pharmacodynamic model at 800 mg, bid administered as 0.5 hrs infusion; type: ADME, organism-based; design: dose 800 mg; details: iv
[26] = AUC in two-compartment pharmacokinetic/pharmacodynamic model at 600 mg, bid administered as 0.5 hrs infusion; type: ADME; details: iv
[27] = Mean residence time in two-compartment pharmacokinetic/pharmacodynamic model at 600 mg, bid administered as 0.5 hr infusion over 24 hrs; type: ADME, organism-based; details: in vivo, iv
[28] = AUC in two-compartment pharmacokinetic/pharmacodynamic model at 800 mg, bid administered as 0.5 hr infusion over 24 hrs; type: ADME; design: time < 24 hr, dose 800 mg; details: in vivo, iv
[29] = tested on: Enterococcus faecalis; assay: T>MIC in Enterococcus faecalis Ef1497 MutM3 in two-compartment pharmacokinetic/pharmacodynamic model at 200 mg, bid administered as 0.5 hr infusion for 2 days; type: functional

## CC(=O)NC[C@H]1CN(c2ccc(N3CCOCC3)c(F)c2)C(=O)O1 [LINEZOLID]
[1]
  MRT: 6.81 h
[2]
  ABBC: 3.6 log10CFU/ml.hr
[3]
  AUBC: 217.1 log10CFU/ml.hr
[4]
  log10CFU/ml: 0.28
[5]
  fT>MIC: 0%
[6]
  log10CFU/ml: -0.02
[7]
  Drug uptake: 0.31 µg/mL
[8]
  ABBC: -2.27 log10CFU/ml.hr
[9]
  half-life: 312 min
[10]
  log10CFU/ml: 0.09
[11]
  half-life at 0.5 h: 392 min
[12]
  log10CFU/ml: -0.12
[13]
  log10CFU/ml: 0.32
[14]
  Vd: 141 L
[15]
  clearance: 287 mL/min
[16]
  log10CFU/ml: -0.15
[17]
  Tmax: 30 min
[18]
  fT>MIC: 69.1%
[19]
  Cmax: 4380 ng/mL
[20]
  ABBC: 1.32 log10CFU/ml.hr
[21]
  Vd: 100 L
[22]
  log10CFU/ml: 0.26
[23]
  log10CFU/ml: -0.04
[24]
  log10CFU/ml: 0.25
[25]
  Cmax: 19200 ng/mL
[26]
  AUC at 0.5 h: 43000 ng·h/mL
[27]
  MRT: 8.1 h
[28]
  AUC at 24 h: 47700 ng·h/mL
[29]
  fT>MIC: 0%
